Measured values as given in ChEMBL document CHEMBL4330096, “Discovery of potent and selective 5-azaindazole inhibitors of leucine-rich repeat kinase 2 (LRRK2) - Part 1” (Bioorg Med Chem Lett, 2019).

Columns and labels:
[1] = biological target: MAP/microtubule affinity-regulating kinase 3 (Homo sapiens) (UniProt P27448); test: Inhibition of MARK3 (unknown origin) at 10 uM relative to control
Summary of the method: (§1)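 Single-concentration screen of each compound against a 59-protein-kinase panel, run at 10 µM or 1 µM. Activity relative to control is shown as a heat map across the panel.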

[2] = biological target: RAC-beta serine/threonine-protein kinase (Homo sapiens) (UniProt P31751); test: Inhibition of PKBb (unknown origin) at 10 uM relative to control; summary of the method: as §1
RAC-beta serine/threonine-protein kinase (Homo sapiens), sequence (P31751 whole entry): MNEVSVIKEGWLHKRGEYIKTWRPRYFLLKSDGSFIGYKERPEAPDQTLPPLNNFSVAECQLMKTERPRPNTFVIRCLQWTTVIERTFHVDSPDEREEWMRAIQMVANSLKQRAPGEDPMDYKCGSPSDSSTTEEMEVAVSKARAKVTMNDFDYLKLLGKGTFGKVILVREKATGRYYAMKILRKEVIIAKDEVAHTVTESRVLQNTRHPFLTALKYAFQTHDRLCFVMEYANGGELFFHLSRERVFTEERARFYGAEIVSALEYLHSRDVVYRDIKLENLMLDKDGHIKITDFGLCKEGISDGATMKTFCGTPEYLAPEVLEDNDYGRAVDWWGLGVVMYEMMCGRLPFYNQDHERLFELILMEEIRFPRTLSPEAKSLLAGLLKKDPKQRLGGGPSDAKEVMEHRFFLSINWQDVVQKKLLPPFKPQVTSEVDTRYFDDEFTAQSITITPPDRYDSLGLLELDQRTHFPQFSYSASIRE

[3] = biological target: Serine/threonine-protein kinase pim-1 (Homo sapiens) (UniProt P11309); test: Inhibition of PIM1 (unknown origin) at 10 uM relative to control; summary of the method: as §1
Serine/threonine-protein kinase pim-1 (Homo sapiens), sequence (P11309 whole entry, looked up): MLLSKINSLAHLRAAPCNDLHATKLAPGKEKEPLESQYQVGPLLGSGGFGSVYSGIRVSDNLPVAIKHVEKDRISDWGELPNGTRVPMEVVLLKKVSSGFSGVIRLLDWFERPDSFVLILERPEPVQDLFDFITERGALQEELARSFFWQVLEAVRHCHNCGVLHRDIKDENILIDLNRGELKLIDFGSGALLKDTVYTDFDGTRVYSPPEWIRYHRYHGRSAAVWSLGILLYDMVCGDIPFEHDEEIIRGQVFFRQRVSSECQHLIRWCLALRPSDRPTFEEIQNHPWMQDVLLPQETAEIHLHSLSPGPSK

[4] = biological target: Serine/threonine-protein kinase Nek6 (Homo sapiens) (UniProt Q9HC98); test: Inhibition of NEK6 (unknown origin) at 10 uM relative to control; summary of the method: as §1
Serine/threonine-protein kinase Nek6 (Homo sapiens), sequence (Q9HC98 whole entry): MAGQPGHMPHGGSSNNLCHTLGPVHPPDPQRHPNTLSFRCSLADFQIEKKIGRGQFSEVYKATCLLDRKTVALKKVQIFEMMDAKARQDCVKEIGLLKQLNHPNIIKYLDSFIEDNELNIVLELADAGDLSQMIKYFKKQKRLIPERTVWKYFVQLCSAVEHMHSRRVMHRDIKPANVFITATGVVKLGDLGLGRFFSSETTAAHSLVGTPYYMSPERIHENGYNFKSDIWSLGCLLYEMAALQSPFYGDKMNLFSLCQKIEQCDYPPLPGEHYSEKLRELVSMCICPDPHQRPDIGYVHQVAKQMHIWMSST

[5] = biological target: T1, Ephrin type-B receptor 3 (Homo sapiens) (UniProt P54753); test: Inhibition of EPHB3 (unknown origin) at 10 uM relative to control
T1 sequence (whole entry): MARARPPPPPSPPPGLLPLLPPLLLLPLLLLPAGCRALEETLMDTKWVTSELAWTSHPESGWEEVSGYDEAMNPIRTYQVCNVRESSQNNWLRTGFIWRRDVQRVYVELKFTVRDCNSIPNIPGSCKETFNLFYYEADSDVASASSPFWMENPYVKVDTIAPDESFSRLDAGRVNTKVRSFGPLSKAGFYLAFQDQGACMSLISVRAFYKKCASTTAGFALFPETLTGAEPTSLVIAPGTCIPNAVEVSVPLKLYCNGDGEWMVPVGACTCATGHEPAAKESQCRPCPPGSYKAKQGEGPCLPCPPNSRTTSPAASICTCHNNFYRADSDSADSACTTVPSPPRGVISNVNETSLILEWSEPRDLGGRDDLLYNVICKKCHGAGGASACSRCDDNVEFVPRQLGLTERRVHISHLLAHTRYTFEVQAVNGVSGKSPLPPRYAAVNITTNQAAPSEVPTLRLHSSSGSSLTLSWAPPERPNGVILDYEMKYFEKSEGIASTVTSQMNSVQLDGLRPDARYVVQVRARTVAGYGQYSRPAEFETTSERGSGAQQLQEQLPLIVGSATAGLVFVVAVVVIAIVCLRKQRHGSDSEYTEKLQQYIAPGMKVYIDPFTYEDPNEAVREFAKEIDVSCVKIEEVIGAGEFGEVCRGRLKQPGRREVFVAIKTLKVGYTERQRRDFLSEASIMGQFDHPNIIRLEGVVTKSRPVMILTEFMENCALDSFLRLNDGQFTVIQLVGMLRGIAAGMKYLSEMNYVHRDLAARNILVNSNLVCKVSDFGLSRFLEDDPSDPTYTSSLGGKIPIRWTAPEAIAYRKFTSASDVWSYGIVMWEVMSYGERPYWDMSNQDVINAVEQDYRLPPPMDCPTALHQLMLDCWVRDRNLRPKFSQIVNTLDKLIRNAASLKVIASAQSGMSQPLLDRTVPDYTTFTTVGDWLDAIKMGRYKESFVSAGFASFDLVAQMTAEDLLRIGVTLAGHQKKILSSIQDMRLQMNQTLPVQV
Summary of the method: (§2)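 Single-point screen of each compound against a panel of 59 protein kinases, at 1 or 10 μM. The panel data are also summarised as a rescaled geometric mean selectivity score.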

[6] = biological target: Casein kinase 2 (Homo sapiens) (UniProt P67870+P68400+P19784+Q8NEV1); test: Inhibition of CK2 (unknown origin) at 10 uM relative to control; type: protein assay; summary of the method: as §2
[7] = biological target: Tyrosine-protein kinase CSK (Homo sapiens) (UniProt P41240); test: Inhibition of CSK (unknown origin) at 10 uM relative to control; summary of the method: as §2
Tyrosine-protein kinase CSK (Homo sapiens), sequence (P41240 2-450 limits assumed): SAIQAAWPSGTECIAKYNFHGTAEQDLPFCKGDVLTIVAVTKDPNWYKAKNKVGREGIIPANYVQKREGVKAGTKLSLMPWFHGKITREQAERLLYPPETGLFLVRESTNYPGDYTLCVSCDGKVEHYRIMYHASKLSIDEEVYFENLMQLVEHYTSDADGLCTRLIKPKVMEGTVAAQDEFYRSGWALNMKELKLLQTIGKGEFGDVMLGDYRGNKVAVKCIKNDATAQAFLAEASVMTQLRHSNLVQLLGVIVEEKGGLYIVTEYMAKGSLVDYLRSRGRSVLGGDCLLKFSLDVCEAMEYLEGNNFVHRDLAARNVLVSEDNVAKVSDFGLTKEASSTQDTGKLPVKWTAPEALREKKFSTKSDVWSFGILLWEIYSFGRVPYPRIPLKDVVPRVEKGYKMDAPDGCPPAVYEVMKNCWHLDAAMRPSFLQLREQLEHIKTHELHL

[8] = biological target: Ribosomal protein S6 kinase alpha-3 (Homo sapiens) (UniProt P51812); test: Inhibition of RSK2 (unknown origin) at 10 uM relative to control
Ribosomal protein S6 kinase alpha-3 (Homo sapiens), sequence (P51812 whole entry): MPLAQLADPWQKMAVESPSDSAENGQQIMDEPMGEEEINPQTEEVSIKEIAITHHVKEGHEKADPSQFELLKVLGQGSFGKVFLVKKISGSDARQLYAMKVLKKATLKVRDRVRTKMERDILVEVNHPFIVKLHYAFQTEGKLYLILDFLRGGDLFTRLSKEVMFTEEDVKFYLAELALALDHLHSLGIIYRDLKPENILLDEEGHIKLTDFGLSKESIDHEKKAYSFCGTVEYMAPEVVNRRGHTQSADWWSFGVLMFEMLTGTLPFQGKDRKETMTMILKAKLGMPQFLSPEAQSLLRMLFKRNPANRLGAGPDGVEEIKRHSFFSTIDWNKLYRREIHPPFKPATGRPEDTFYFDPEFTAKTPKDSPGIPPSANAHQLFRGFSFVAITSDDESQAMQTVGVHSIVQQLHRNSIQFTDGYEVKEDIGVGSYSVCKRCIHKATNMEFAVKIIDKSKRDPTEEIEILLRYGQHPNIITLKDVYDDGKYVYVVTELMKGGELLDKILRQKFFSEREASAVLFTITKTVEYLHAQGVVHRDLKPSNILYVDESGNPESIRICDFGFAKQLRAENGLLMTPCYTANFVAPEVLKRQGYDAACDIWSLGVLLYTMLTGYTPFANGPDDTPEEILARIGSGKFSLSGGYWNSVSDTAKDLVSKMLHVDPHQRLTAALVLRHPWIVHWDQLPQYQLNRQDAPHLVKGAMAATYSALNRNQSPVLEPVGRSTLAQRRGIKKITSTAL
Summary of the method: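 Single-concentration screen across a panel of 59 protein kinases, with each compound tested at one fixed concentration. The read-out is residual kinase activity relative to control. Panel results are also condensed into a rescaled geometric mean (RGM) selectivity score.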

[9] = biological target: T2, Serine/threonine-protein kinase D1 (Homo sapiens) (UniProt Q15139); test: Inhibition of PKD1 (unknown origin) at 10 uM relative to control; summary of the method: as §1
T2 sequence (whole entry): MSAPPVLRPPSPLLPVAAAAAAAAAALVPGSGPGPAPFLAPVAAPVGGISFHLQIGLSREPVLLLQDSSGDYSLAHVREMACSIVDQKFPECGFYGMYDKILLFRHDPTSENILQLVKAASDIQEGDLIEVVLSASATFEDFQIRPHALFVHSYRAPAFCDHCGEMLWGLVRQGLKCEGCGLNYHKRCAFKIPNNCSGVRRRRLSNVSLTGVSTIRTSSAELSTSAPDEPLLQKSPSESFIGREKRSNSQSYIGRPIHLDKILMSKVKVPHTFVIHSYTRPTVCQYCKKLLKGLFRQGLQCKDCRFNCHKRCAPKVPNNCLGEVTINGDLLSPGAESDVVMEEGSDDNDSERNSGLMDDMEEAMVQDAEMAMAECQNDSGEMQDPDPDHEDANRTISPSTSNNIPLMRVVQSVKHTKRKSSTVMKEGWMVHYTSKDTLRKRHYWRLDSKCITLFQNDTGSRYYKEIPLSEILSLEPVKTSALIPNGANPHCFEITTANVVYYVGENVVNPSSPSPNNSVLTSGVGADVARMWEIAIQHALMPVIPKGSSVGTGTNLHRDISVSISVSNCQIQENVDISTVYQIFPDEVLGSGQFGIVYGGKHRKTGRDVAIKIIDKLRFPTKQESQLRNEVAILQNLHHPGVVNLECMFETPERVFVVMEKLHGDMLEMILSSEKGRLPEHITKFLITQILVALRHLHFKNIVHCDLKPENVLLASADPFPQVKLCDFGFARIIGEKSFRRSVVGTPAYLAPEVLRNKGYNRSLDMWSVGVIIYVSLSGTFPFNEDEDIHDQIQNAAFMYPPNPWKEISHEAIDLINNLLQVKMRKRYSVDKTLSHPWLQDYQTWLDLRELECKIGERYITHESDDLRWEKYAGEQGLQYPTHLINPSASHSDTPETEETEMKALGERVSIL

[10] = biological target: RAC-alpha serine/threonine-protein kinase (Homo sapiens) (UniProt P31749); test: Inhibition of PKBa (unknown origin) at 10 uM relative to control; summary of the method: as §1
RAC-alpha serine/threonine-protein kinase (Homo sapiens), sequence (P31749 whole entry): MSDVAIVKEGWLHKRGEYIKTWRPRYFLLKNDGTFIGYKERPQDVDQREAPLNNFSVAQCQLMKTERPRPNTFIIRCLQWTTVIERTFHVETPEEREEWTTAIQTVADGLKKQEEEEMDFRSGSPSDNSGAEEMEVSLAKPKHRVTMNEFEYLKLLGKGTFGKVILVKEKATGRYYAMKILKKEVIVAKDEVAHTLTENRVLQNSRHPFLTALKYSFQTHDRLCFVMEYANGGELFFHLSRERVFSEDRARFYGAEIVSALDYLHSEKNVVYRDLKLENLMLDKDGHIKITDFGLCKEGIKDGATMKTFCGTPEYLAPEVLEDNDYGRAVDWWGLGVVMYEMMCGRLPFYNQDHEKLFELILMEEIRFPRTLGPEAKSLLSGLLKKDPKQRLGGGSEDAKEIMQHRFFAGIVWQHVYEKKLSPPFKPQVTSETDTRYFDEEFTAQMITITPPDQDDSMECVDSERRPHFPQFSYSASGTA

MAP/microtubule affinity-regulating kinase 3 (Homo sapiens), sequence (P27448 whole entry, looked up): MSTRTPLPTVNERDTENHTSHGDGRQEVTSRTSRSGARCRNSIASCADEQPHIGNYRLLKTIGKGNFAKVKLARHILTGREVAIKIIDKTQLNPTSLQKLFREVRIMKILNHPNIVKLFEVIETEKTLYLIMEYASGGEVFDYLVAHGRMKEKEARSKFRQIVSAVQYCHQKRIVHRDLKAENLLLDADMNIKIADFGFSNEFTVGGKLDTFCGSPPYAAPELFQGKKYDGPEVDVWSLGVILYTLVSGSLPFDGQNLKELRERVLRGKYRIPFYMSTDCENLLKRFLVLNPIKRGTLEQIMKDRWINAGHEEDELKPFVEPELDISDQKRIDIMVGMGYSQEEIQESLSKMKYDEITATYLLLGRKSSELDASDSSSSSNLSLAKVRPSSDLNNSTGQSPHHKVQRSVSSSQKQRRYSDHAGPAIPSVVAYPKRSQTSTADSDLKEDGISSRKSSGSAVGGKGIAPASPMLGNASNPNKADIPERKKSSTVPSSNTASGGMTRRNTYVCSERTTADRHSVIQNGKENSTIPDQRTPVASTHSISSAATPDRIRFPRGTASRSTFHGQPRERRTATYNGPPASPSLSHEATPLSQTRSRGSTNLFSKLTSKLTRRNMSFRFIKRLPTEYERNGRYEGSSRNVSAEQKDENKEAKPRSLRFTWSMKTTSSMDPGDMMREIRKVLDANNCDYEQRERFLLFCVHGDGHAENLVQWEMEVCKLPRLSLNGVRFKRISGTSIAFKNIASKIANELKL

SMILES | inhibition [1] [%] | inhibition [2] [%] | inhibition [3] [%] | inhibition [4] [%] | inhibition [5] [%] | inhibition [6] [%] | inhibition [7] [%] | inhibition [8] [%] | inhibition [9] [%] | inhibition [10] [%]
Cc1n[nH]c2ccnc(Nc3ccccc3F)c12 | 46 | 15 | 67 | 12 | 39 | 54 | 8 | 38 | 60 | 34
Cc1n[nH]c2ccnc(NC3CCCCC3)c12 | 34 | 24 | 66 | 13 | 39 | 45 | 0 | 51 | 34 | 29
Cc1n[nH]c2ccnc(Nc3ccc4ncsc4c3)c12 | 36 | – | – | – | – | – | 0 | 73 | – | –
Cc1n[nH]c2ccnc(OC3CCCCC3)c12 | 46 | 28 | 60 | 4 | 92 | 41 | 20 | 73 | 70 | 55
